# High-throughput results (PubChem BioAssay)
# Measles CPE – protection of cells from measles virus; Measles virus-infected cells, CPE protection, absorbance; protection (pct of control), % at 4 µM; 1.5% of 140,000 active; in the data active = protection mostly above about 24%, no sharp cut-off; inactive = mostly below about 26%
# NPY-Y2 antag – blocks the human neuropeptide Y Y2 receptor | NPY-Y2 expressing cells, antagonist mode | inhibition, % at 2.7 µM | 0.99% of 140,000 active
# NPY Y1 blocker – antagonists of human neuropeptide Y receptor Y1; AID 1040; inhibition, % at 3.6 µM; 1% of 200,000 active; HEK293-CNG Y1 cells, membrane potential fluorescence; NPY at EC95, then isoproterenol;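 active = inhibition above the campaign mean inhibition of all tested compounds plus 3 SD, cut at about 20% in these data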
#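 Material: HEK293 Y1/CNG channel cell line | Also added: NPY (25 nM), isoproterenol (1 µM), Ro 20-1724 (25 µM) | Compound: One concentration, 3.6 µM, in 0.4% DMSO | Schedule: 3 h dye uptake, 1 h room-temperature compound, 45 min post-isoproterenol | Signal: Membrane-potential fluorescent dye readout | Read-out: % inhibition of NPY effect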
# NPY-Y2 PAM-ag – potentiators or agonists of human neuropeptide Y receptor Y2. 0.45% of 220,000 active. cells expressing NPY-Y2, potentiator/agonist read-out. P49146. activation, % at 3.6 µM; in the data active = activation above about 27%;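 also: cells stimulated with NPY near EC25 plus isoproterenol at EC100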
# NPY1 pot ag – potentiators or agonists of human neuropeptide Y receptor Y1. P25929. NPY-Y1 expressing cells, potentiator/agonist activation. activation, % at 3.6 µM. 0.37% of 220,000 active. AID 1304; in the data active = activation above about 33%, passing the limit was not always enough;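 also: cells stimulated with NPY at EC10 then isoproterenol at EC100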
# Rad51 HR inh – Rad51 (human) homologous recombination inhibition; 0.085% of 200,000 active; hRad51 DNA strand exchange, fluorescence dequenching; inhibition, % at 10 µM; Q06609;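 active = inhibition above 40% at the single screening dose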
# Target sequence (Q06609 whole entry, looked up): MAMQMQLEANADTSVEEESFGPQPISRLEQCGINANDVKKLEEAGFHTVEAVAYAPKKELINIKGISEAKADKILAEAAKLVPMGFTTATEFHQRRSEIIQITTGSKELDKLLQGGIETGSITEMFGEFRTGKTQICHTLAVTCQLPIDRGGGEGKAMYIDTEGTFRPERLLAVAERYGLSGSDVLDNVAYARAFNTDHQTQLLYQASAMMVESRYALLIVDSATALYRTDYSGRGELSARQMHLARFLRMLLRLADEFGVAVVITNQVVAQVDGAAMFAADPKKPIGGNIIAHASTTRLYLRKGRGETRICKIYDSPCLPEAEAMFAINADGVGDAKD
#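 Test system: preformed human Rad51 ssDNA filaments; also added: Donor/quencher-labelled 47-bp dsDNA substrate; doses: 10 µM final, single point; times: 37 °C 15-min filament assembly, 30-min compound preincubation, 15-min exchange; detection: FRET fluorescence dequenching, excitation 485 nm, emission 520 nm; read-out basis: Fluorescence-based percent inhibition, control- and blank-normalised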
# NPY1 antag conf – human NPY-Y1 antagonism, confirmation; HEK293-CNG NPY-Y1, membrane potential fluorescence, cAMP; NPY challenge against isoproterenol-raised cAMP; AID 1254; 21% of 1,200 active; shares compounds with NPY Y1 blocker; inhibition, % at 3.6 µM; in the data active = inhibition above about 20%
# NPY-Y2 antag ct – counter-screen for NPY-Y1 antagonists: human NPY-Y2 antagonism. HEK293 NPY-Y2 CNG membrane potential fluorescence; cells given NPY, then isoproterenol. inhibition, % at 3.6 µM. AID 1255. shares compounds with NPY Y1 blocker. 28% of 1,200 active
# Hits are given with their value; – = inactive; · = no result given. Most compounds without a hit are left out; they make up all but 2.8% or so of the library. Rule as the data show it, unless noted: active = inhibition above about 17%; inactive = the rest.
SMILES,Measles CPE,NPY-Y2 antag,NPY Y1 blocker,NPY-Y2 PAM-ag,NPY1 pot ag,Rad51 HR inh,NPY1 antag conf,NPY-Y2 antag ct
O=C(NC1CCCCC1)C(c1ccncc1)N(Cc1ccc2c(c1)OCO2)C(=O)c1cnsn1 (centres undefined),–,–,25,–,–,–,28,–
COc1ccccc1NS(=O)(=O)c1cccc2nsnc12,·,·,·,–,–,–,·,·
S=C(Nc1ccccc1)Nc1ccccc1Br,·,·,·,–,–,–,·,·
CCN(CC)S(=O)(=O)c1ccc(NC(=O)CSc2nnc(-c3cccc(OC)c3)n2C)cc1,–,–,–,–,–,·,·,·
COc1ccc(C(=O)NC(=S)Nc2ccc(CN3CCCCC3)cc2)cc1Cl,·,·,28,–,–,–,–,23
Cc1cc(CNC(=O)CC2C(=O)NCCN2CC(C)(C)C)nn1C (centres undefined),·,·,–,–,–,·,·,·
COc1ccc(C)cc1NC(=O)CSc1nnc(COc2ccccc2)n1Cc1ccco1,–,–,21,–,–,·,–,–
Cc1cc(Cl)nc(-n2nc(C)cc2C)n1,·,·,·,–,–,·,·,·
COc1cc(-c2cc(C(=O)NN3CCN(C)CC3)c3ccccc3n2)cc(OC)c1OC,–,–,–,–,–,–,·,·
O=C(Nc1c2c(nn1-c1ccc(F)cc1)CS(=O)(=O)C2)C12CC3CC(CC(C3)C1)C2,–,–,33,–,–,·,–,–
O=C(Nc1nnc(C2=COCCO2)o1)c1ccc(Cc2ccccc2)cc1,·,·,22,–,–,–,–,–
CCCCNc1nc2ccccc2n1CC(=O)N1CCc2ccccc2C1,–,–,23,–,–,–,–,–
CCOc1ccc(CN2CCN(S(=O)(=O)c3ccc(NC(C)=O)cc3)CC2)cc1,·,·,–,–,–,–,·,·
COc1ccc(-n2nnnc2-c2cccc(OC)c2)cc1,–,–,24,–,–,–,–,29
O=C(NC1CCCC1)C(c1ccncc1)N(Cc1ccccc1)C(=O)Cc1cccs1 (centres undefined),–,–,21,–,–,–,–,–
CCC(=O)N(Cc1ccco1)c1nc(C(=O)Nc2ccc(Cl)cc2)c(C)s1,–,–,–,–,–,·,·,·
COc1ccc(CN2C(=O)c3ccccc3C2C(=O)NC2CCCCCC2)c(OC)c1 (centres undefined),·,·,24,–,–,–,–,–
COc1ccc(Nc2cc(C)c3ccccc3n2)cc1,·,·,–,–,–,–,·,·
Cc1cc2oc(C(=O)Nc3ccc(S(=O)(=O)N4CCCC(C)C4)cc3)cc(=O)c2cc1Cl (centres undefined),–,–,–,–,–,·,·,·
Cc1cc(Cl)c(OCCOCCN2CCCCC2)c(Br)c1,–,–,–,–,–,–,·,·
Cc1cc(C)n(CCC(=O)N/N=C/c2ccc(Br)c([N+](=O)[O-])c2)n1,·,·,·,–,–,·,·,·
CC1(C)CCC23CC[C@]4(C)C(OC2=O)(C3C1)[C@H]1O[C@H]1C1[C@@]2(C)CC[C@@H](O)C(C)(C)C2CC[C@]14C (some centres undefined),·,·,·,·,·,–,·,·
Cc1ccc2oc(-c3cc(NC(=O)c4ncn[nH]4)ccc3O)nc2c1,·,·,–,–,–,–,·,·
Cn1c(-c2ccccc2)cnc1SCC(=O)N1CCCc2ccccc21,–,–,–,–,–,–,·,·
O=C(NCc1ccccc1)c1cccc(COc2ccccc2Cl)c1,–,–,–,–,–,·,·,·
Clc1ccc(-c2nnc3c4ccccc4nc(N4CCOCC4)n23)cc1Cl,–,–,21,–,–,·,–,–
N=c1n(Cc2ccc(Cl)cc2)c2ccccc2n1CC(O)COc1ccccc1 (centres undefined),·,·,41,–,–,–,26,22
COc1ccc(CCNC(=S)NC(=O)c2cc(OC)c(OC)c(OC)c2)cc1OC,·,·,·,–,–,–,·,·
CCC(=O)Nc1cc(C(=O)O)ccc1Sc1ccc(Cl)cc1,·,·,–,–,–,–,·,·
